# Compound activity (PubChem BioAssay)
# V1aR counter: V1a receptor agonism, counter-screen for OXTR agonists | P37288 | CHO-V1R cells, Fluo-8 calcium fluorescence, agonist mode; 0% DMSO, 100% 3 nM vasopressin | activation, % at 3 µM | 0.25% of 320,000 active;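 active means activation above the mean activation of all tested compounds plus 3 SD, per screening run, cut at about 20% in these data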;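 further: signal is peak over basal fluorescence ratio across a 100 second FLIPR read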
# OX1R antag-1: antagonists of human orexin 1 receptor. O43613. CHO/OX1R cells, Fluo-8 calcium fluorescence, orexin A. inhibition, % at 5 µM. 0.43% of 330,000 active;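 active means inhibition above its plate's threshold, mean inhibition of all tested compounds on the plate plus 3 SD, cut at about 37% in these data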;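 further: 0% = orexin A challenge wells and 100% = SB-334867-A antagonist wells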
# OXTR agonist: human OXTR agonism. 0.32% of 320,000 active. P30559. CHO-OTR cells, Fluo-8 calcium fluorescence; normalized: DMSO 0%, oxytocin 100%. activation, % at 3 µM;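 active means activation above the mean of all tested compounds plus 3 SD, cutoff set per screening run, cut at about 20% in these data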;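 further: peak over basal fluorescence ratio from a 100 s FLIPR kinetic read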
# Target sequence (P30559 whole entry, looked up): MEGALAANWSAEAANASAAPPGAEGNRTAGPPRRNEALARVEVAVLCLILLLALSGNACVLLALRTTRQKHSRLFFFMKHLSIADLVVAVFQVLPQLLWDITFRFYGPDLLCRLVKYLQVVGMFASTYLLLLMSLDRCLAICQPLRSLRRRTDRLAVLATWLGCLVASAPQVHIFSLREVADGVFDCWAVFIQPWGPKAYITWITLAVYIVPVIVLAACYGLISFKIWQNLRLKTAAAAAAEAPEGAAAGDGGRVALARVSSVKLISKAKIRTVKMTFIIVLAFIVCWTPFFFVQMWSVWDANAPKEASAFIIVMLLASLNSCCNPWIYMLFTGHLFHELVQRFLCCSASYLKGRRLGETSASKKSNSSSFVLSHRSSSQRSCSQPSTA
# OX1R antag-2: blocks the human orexin 1 receptor | 1.8% of 330,000 active | OX1R-expressing cells, FRET antagonist read-out | O43613 | inhibition, % at 6.6 µM; in the data active means inhibition mostly above about 38%, no sharp cut-off; inactive means mostly below about 40%;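 further: 0% = agonist challenge alone and 100% = reference antagonist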
# CHO parental Ca: signal in parental CHO cells, OX1R antagonist counter-screen. parental CHO-K1, ATP-induced calcium, Fluo-8 fluorescence. inhibition, % at 5.6 µM. 0.63% of 330,000 active. AID 463079;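 active means inhibition above that plate's mean sample inhibition plus 3 SD, cut at about 26% in these data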;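 further: 0% = ATP-challenged DMSO wells and 100% = DMSO wells without ATP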
#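 Assay system – parental CHO cells · Reagent – ATP stimulus · Detection – intracellular calcium via Fluo-8 no-wash fluorescent dye · Evaluation – percent inhibition of ATP-evoked calcium rise, normalized to controls · Controls – ATP wells versus no-ATP DMSO wells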
# OXTR potentiator: potentiators of human oxytocin receptor | CHO-OTR cells, Fluo-8 calcium fluorescence, potentiator mode; 0% = oxytocin EC15, 100% = EC100 | activation, % at 3 µM | 0.061% of 320,000 active | AID 2445;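 active means activation above that plate's cutoff, the mean activation of tested compounds plus 3 SD, cut at about 6.6% in these data, passing the limit was not always enough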;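 further: 100% uses oxytocin at 75 nM as the full agonist control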
#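 Measured by – Fluo-8 calcium dye fluorescence · Test system – human OTR in CHO cells · Dosing – one concentration, 3.0 µM compound · Controls – EC15 oxytocin alone as 0%, 75 nM oxytocin as 100% · Evaluation – normalized max/min fluorescence ratio, % activation · Timing – 6 min pre-incubation, 100 s read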
# The depositor's hits bear a star; . = no result shown. In the library only some 2.6% were active in any assay of this set; here they are far more common.
SMILES,V1aR counter,OX1R antag-1,OXTR agonist,OX1R antag-2,CHO parental Ca,OXTR potentiator
O=C(O)c1ccccc1C(=O)Nc1ccc(-n2ccc(C(F)(F)F)n2)cc1,0,3,2,12,-14,-1
Cc1oc2c(c1C(=O)N1CCC(C)CC1)C(=O)c1ccccc1C2=O,-1,-31,-1,67*,-21,-6
O=C(CN1C(=O)NC2(CCCC2)C1=O)Nc1cc(Cl)ccc1Oc1ccccc1,0,-27,-1,3,-16,-6
N#Cc1ccsc1NC(=O)c1cccc(-n2cnnn2)c1,7,6,6,14,-2,-11
O=C(COC(=O)c1ccc2c(c1)S(=O)(=O)c1ccccc1C2=O)NC1CC1,-1,-21,-1,51*,-15,5
COc1ccc2[nH]c3c(c2c1)CCN1C(=O)C(CC(=O)NC/C=C(\C)CCC=C(C)C)C[C@H](C(=O)N2CCCCC2)[C@@]31C (some centres undefined),.,51*,.,14,-42,.
CC[C@]12c3[nH]c4cc(-c5ccco5)ccc4c3CCN1C(=O)[C@@H](CC(=O)NCCCN(C)C)C[C@@H]2C(=O)N1CCN(C(=O)c2ccco2)CC1,.,0,.,8,-9,.
CCN(CC)c1ccc(/C=C/c2nc3ccccc3s2)cc1,6,28,7,14,-3,-12
O=C1C2C3C=CC(C3)C2C(=O)N1c1ccccc1OS(=O)(=O)c1ccccc1 (centres undefined),2,5,1,71*,-16,-8
Cc1ccc(C)c(C(=O)COC(=O)c2nn(C)c(=O)c3ccccc23)c1,1,-1,0,33*,-27,2
Cn1c(N2CCN(S(=O)(=O)c3ccc(Cl)cc3)CC2)nc2ccccc21,3,-17,1,9,5,-8
Cc1cc(/C=C2\C(=N)N3N=C(C(C)C)SC3=NC2=O)c(C)n1Cc1ccccc1,44*,102*,48*,6,65*,-22
CCc1ccc(NC(=O)CSc2nc(=O)n(CCN(C)C)c3c2CCCC3)cc1,0,-34,-1,11,-27,-1
Cc1cccc(NC(=O)CSCC(=O)N2CCN(c3cccc(C(F)(F)F)c3)CC2)c1,5,20,2,30*,-24,-4
CCOC(=O)c1c(NC(=O)COC(=O)c2cnccn2)sc(C)c1C,-2,-24,-3,3,-16,-3
Cc1nn(C)c(C)c1NC(=O)Nc1ccc(Cl)c(Cl)c1,5,20,7,26,44*,-8
Cc1cc(N)n2ncc(-c3cccc(Br)c3)c2n1,0,23,1,43*,-5,-8
Cc1cc(C2(c3ccc(O)c(C)c3)C(=O)Nc3ccccc32)ccc1O,-1,18,-1,13,43*,-14
OCCCc1nc2n(n1)C(c1cccs1)C=C(c1ccc(Br)cc1)N2 (centres undefined),109*,30,160*,17,39*,-11
COc1ccc2[nH]c3c(c2c1)CCN1C(=O)C(CC(=O)NCCCn2ccnc2)C[C@H](C(=O)N2CCCCC2)[C@@]31CCc1ccccc1 (some centres undefined),.,-12,.,4,-13,.
COCCCNc1nc(-c2ccncc2)nc2ccccc12,0,-22,-1,16,-33,-9
Cc1ccc(CNC(=O)CSc2nnc(CNC(=O)c3ccccc3)o2)cc1,0,-12,-1,20,-10,-2
CCC(=O)c1ccc(OCC(=O)Nc2cccc(S(=O)(=O)N(C)c3ccccc3)c2)cc1,11,77*,11,27*,44*,-12
COc1ccccc1NC(=O)COC(=O)c1[nH]c(=O)[nH]c(=O)c1N,0,7,0,18,5,-8
COCCCNC(=O)/C(C#N)=C1\N=C(NC(=O)c2cccs2)c2ccccc21,2,-17,1,47*,-4,-1
SMILES,V1aR counter,OX1R antag-1,OXTR agonist,OX1R antag-2,CHO parental Ca,OXTR potentiator
O=C(c1ccc(Br)cc1)N(Cc1ccco1)C1CCS(=O)(=O)C1 (centres undefined),0,-21,0,7,-17,-7
CCc1ccc(S(=O)(=O)NCc2csc(-c3ccccc3)n2)s1,0,-22,-2,26,-14,-12
Cc1cc(C)n2nc(C(=O)OCC(=O)N3C(C)CCCC3C)nc2n1 (centres undefined),0,-10,1,4,6,-3
O=C(NCCO)/C(=C\c1ccc([N+](=O)[O-])o1)NC(=O)c1ccccc1,0,-15,0,65*,-14,-8
COc1ccc([N+](=O)[O-])cc1NC(=O)C(C)OC(=O)c1cccnc1 (centres undefined),0,-4,-1,21,-3,-12
Cc1ccc(CN(C)C(=O)C2CCC(=O)N(CC3CCCCC3)C2)o1 (centres undefined),1,-14,-1,8,-9,-8
c1ccc2c(c1)CCN(c1nc3ccccc3n3cnnc13)C2,-1,-17,-1,53*,-15,-10
O=C(N/N=C/c1ccc(O)cc1O)C(=O)N/N=C/c1ccc(O)cc1O,2,-12,-1,70*,-12,-2
Cc1cccc(C)c1Nc1nnc(SCc2cc([N+](=O)[O-])cc3c2OCOC3)s1,1,-5,1,14,-13,-10
Cc1cccc(N2CCN(C3CCCCC3NS(=O)(=O)c3ccccc3)CC2C)c1 (centres undefined),-2,-34,-1,34,-12,1
COc1ccc(C(=O)N2CCCC(C(=O)O)C2)c2ccccc12 (centres undefined),0,1,0,18,5,-7
CCN(Cc1ccccc1)C(=O)COC(=O)c1c(C)nsc1NC,7,24,8,50*,-18,-12
CCCn1c(=NC(=O)c2ccco2)c(C(=O)OCC)cc2c(=O)n3ccccc3nc21,1,-30,0,32*,-14,-6
Cc1ccc(C(=O)Nc2cccc3cccnc23)cc1C,1,35,0,68*,-21,-22
O=C(NCCCN1CCCC1)c1ccc2c(c1)N(Cc1ccccc1)CCS2,0,-20,1,26,-14,0
COc1ccc(/C(O)=C2/C(=O)C(=O)N(c3ncccn3)C2c2ccc(C(C)(C)C)cc2)cc1 (centres undefined),-1,-4,0,18,-1,-7
COc1ccc(C)c(NC(=O)NCCc2cnc[nH]2)c1,-1,-34,0,-10,0,-6
Cc1c(C(=O)OCC(=O)Nc2cccc(S(N)(=O)=O)c2)oc2c1ccc1ccccc12,0,27,1,48*,2,-3
COc1cc(OC)cc(C(=O)NCCNc2nc3cc(C)cc(C)c3cc2C#N)c1,-1,3,-2,53*,-24,0
